# Shown are actives, neighbours in structure and some others; about 2.2% of the full set was active somewhere.
# BaF3 tox = reduces parental Ba/F3 cell viability, JAK2V617F counter-screen | CellTiter-Glo ATP luminescence | inhibition, % at 5.6 µM | hit rate 1.1% among 220,000 | AID 1486;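 active = inhibition above a per-campaign cutoff, the mean inhibition of all tested compounds plus 3 SD, cut at about 27% in these data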;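 note: 0% = DMSO wells and 100% = JAK Inhibitor I control wells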
# b-catenin transl = modulators of beta-catenin nuclear translocation; hit rate 0.3% among 190,000; HeLa beta-catenin nuclear translocation, immunofluorescence imaging; nuclear translocation activity, % at 5 µM;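 active = nuclear translocation activity above 50% at 5 µM, with a well cell count of 50 or more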;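 note: per-cell ratio of nuclear to cytoplasmic median beta-catenin stain intensity; plate controls were DMSO negative control for no effect and GSK-3 inhibitor IX positive control for full effect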
#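 System: HeLa cells, endogenous beta-catenin; compound dosing: 5 µM primary single dose, 0.1% DMSO, 0.02–20 µM confirmation series; incubation: 24 h compound exposure at 37°C, 5% CO2; signal: beta-catenin immunofluorescence imaging with DAPI; evaluation: % activation, nuclear-to-cytoplasmic median beta-catenin signal ratio per cell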
# APP 5UTR inh = APP translation inhibition; SH-SY5Y APP 5'UTR-luciferase reporter, luminescence; inhibition, % at 2 µM; hit rate 0.82% among 190,000;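 active = inhibition above a set limit, derived from the sample mean plus 3 SD, cut at about 45% in these data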
# IEC-6 cytotox = IEC-6 cytotoxicity, counter-screen for KLF5 inhibitors; luminescence viability; hit rate 0.78% among 290,000; inhibition, % at 5 µM;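 note: 0% = plate median of test compound wells and 100% = cytotoxic reference compound wells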
# MT stabilize HCS = microtubule stabilization, imaging screen. hit rate 0.83% among 200,000. HeLa tubulin immunostaining HCS, 24 h; share of cells brighter than vehicle mean+2SD. % tubulin-high responders, % at 10 µM;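 active = plate Z-score above 3 for both tubulin-high and condensed-nucleus cell shares, with cell loss under 80%, at 10 µM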;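 note: anti alpha tubulin signal scored within the nucleus-defined area of each cell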
# Ba/F3 V617F tox = loss of viability in JAK2V617F-driven Ba/F3 cells | inhibition, % at 5.6 µM | Ba/F3 EpoR-JAK2V617F viability, ATP luminescence | AID 1446 | hit rate 1.1% among 220,000;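 active = inhibition above the campaign mean plus 3 SD over all tested compounds, cut at about 24% in these data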;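 note: cytokine-independent growth of Ba/F3 cells driven by EpoR plus mutant JAK2; 0% = DMSO-treated cells and 100% = JAK inhibitor I control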
# IEC-6 cytotox cf = IEC-6 cytotoxicity, confirmation assay; hit rate 63% among 1,900; shares compounds with IEC-6 cytotox; inhibition, % at 5 µM; IEC-6 rat intestinal epithelial viability, luminescence;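 note: 0% = vehicle and 100% = reference cytotoxic drug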
# The depositor's hits bear a star; . = not tested or not shown. Cut-off read from the data, not from the text of the source, unless noted: active = inhibition above about 22%; inactive = the rest.
SMILES,BaF3 tox,b-catenin transl,APP 5UTR inh,IEC-6 cytotox,MT stabilize HCS,Ba/F3 V617F tox,IEC-6 cytotox cf
CCN(c1ccc(OC)cc1)S(=O)(=O)c1ccc(-c2cc(C)no2)s1,.,.,.,7,.,.,.
CCOc1cc(CNCCc2ccc(S(N)(=O)=O)cc2)ccc1OCc1ccc(Cl)cc1,18,0,18,24*,5,14,12
COc1cccc(NC(=O)Nc2nc(-c3ccc(OC)c(OC)c3)cs2)c1,.,.,.,24*,.,.,15
COc1cc(/C=N/NC(=O)CC#N)cc(Br)c1O,0,-2,-6,37*,2,-4,-6
CCN(Cc1ccccc1)S(=O)(=O)c1ccc(S(=O)(=O)N(Cc2ccccn2)Cc2ccco2)cc1,1,-2,8,0,1,-4,.
O=C(NNC(=O)C1CC(=O)N(Cc2ccccc2)C1)c1ccc(Br)cc1 (centres undefined),.,.,.,-4,.,.,.
CC(C)CC(=O)Nc1ccc(Oc2ccc3c(c2)C(=O)NC3=O)cc1,.,.,.,-2,.,.,.
Cc1ccc(S(=O)(=O)Cc2ccc(C(=O)N3CCN(c4cccc(C)c4C)CC3)o2)cc1,.,.,.,77*,.,.,56*
CCOC(=O)N1CCC(N2C(=O)c3ccc(C(=O)Nc4ccc(OC)cc4)cc3C2=O)CC1,.,.,.,-1,.,.,.
O=C1c2cccc3c([N+](=O)[O-])ccc(c23)C(=O)N1O,.,.,.,85*,.,.,11
COc1ccccc1-c1cc(C(=O)Nc2cccnc2)no1,57*,70*,96*,58*,24*,75*,39*
CC(=O)/C(C#N)=C1\NC(=O)C(Cc2ccc(C)c(Cl)c2)S1 (centres undefined),4,4,.,72*,.,2,48*
O=C(Nc1nc2ccccc2s1)C1CCN(C(=O)c2ccco2)CC1,.,.,.,-1,.,.,.
Nc1sc(-c2ccccc2)cc1-c1n[nH]c(=S)n1C1CCCCC1,57*,1,.,54*,.,89*,48*
COc1cccc(N2CCN(C(=O)c3ccc(CS(=O)c4ccc(Cl)cc4)o3)CC2)c1 (centres undefined),.,.,.,81*,.,.,57*
O=[N+]([O-])c1c(Nc2ccc(O)cc2)cc(Cl)c2nonc12,.,.,.,101*,.,.,68*
O=C(OCC(=O)N1CCN(C(=O)c2ccco2)CC1)c1ccccc1C(=O)c1ccc(Cl)cc1,0,-2,1,-6,1,0,.
Cc1ccc(NC(=O)N2CCCCCC2)c(C)c1,.,.,.,0,.,.,.
COc1ccc(CNC(=O)c2nc(S(=O)(=O)Cc3ccccc3)ncc2Cl)cc1,.,.,.,50*,.,.,22*
N#Cc1c(/N=C\c2ccc(O)c([N+](=O)[O-])c2)sc2c1CCCC2,0,-2,5,8,3,-1,.
CC(C)(C)C(=O)N1CCN(c2ncnc3scc(-c4ccccc4)c23)CC1,.,.,.,-1,.,.,.
Cc1ccc(N2CCN(S(=O)(=O)c3c(C)nc4scc(C)n4c3=O)CC2)c(C)c1,.,.,.,3,.,.,.
CCCCSc1nc2sc3c(c2c(=O)n1-c1ccccc1)CCN(C)C3,.,.,.,-3,.,.,.
Cc1cc(NC(=O)CCC(=O)N(CC(=O)NCC2CCCO2)c2ccc(C)c(C)c2)no1 (centres undefined),.,.,.,-2,.,.,.
CCCCCC(=O)N[C@@H](c1ccccc1)[C@@H](O)C(=O)O[C@H]1C[C@@]2(O)[C@@H](OC(=O)c3ccccc3)C3[C@](C)(C(=O)[C@H](OC(C)=O)C(=C1C)C2(C)C)[C@@H](O)C[C@H]1OC[C@@]31OC(C)=O (some centres undefined),.,.,.,96*,.,.,86*
SMILES,BaF3 tox,b-catenin transl,APP 5UTR inh,IEC-6 cytotox,MT stabilize HCS,Ba/F3 V617F tox,IEC-6 cytotox cf
Cc1ccc(NC(=O)c2ccc(Cl)cc2[N+](=O)[O-])nc1,64*,1,24,38*,36*,74*,49*
COc1cc(NC(=O)c2cc(-c3ccccc3Cl)on2)cc(OC)c1OC,.,.,.,55*,.,.,33*
Cc1cc2nnc(SCC(=O)NCc3cccs3)n2c2ccccc12,40*,45,4,34*,42*,31*,24*
Cc1nn(-c2ccccc2)c(C)c1/C=N/NC(=O)c1cc(-c2ccccc2)n[nH]1,78*,80*,95*,77*,14*,71*,58*
Cc1ccc(S(=O)(=O)N2CCN(C(=O)CSc3nc4ccccc4c(=O)[nH]3)CC2)c(C)c1,2,0,5,-1,2,2,.
CN1CCN(c2ccc([N+](=O)[O-])cc2C(=O)c2ccc(Cl)cc2)CC1,4,185*,6,49*,43*,-3,50*
O=C(Nc1nc2ccc(S(=O)(=O)N3CCCC3)cc2s1)C1CCCCC1,79*,3,77*,70*,34*,82*,56*
O=C(NNc1ccccn1)C(c1ccccc1)c1ccccc1,9,0,20,-1,2,5,.
Cc1nc([N+](=O)[O-])c(Br)n1CC(=O)c1cccc([N+](=O)[O-])c1,-5,1,-7,-1,3,1,.
CC(C)c1ccc(OCC(=O)N2CCN(C(=O)c3ccco3)CC2)cc1,.,.,.,-6,.,.,.
O=C1CN(C(=O)c2cccc(Br)c2)c2ccccc2N1,.,.,.,38*,.,.,10
CCn1c2ccccc2c2cc(NC(=O)c3cc(OC)c(OC)c(OC)c3)ccc21,86*,4,8,92*,23*,87*,89*
COc1ccccc1NC(=O)NC1(C(=O)NCC2CCCO2)CCCCC1 (centres undefined),.,.,.,-3,.,.,.
CCn1c(/C=C/c2cc[n+](C)cc2)nc2ccccc21,.,.,.,-7,.,.,.
O=C(Cc1cccc2ccccc12)Nc1ccc(Br)cc1C(=O)O,.,.,.,25*,.,.,3
CN(C)c1cc(Nc2ccc(O)cc2)c([N+](=O)[O-])c2nonc12,-3,-2,.,3,.,-1,.
O=C(CSc1nc2ccccc2n1-c1ccccc1)Nc1ncc(Cl)cc1Cl,1,5,3,64*,7,2,39*
O=C(C1CC(=O)N(c2ccc(F)cc2)C1)N1CCCCCC1 (centres undefined),.,.,.,6,.,.,.
COc1cccc(CCC(=O)N2CCC(n3nccc3NC(=O)CC(C)C)CC2)c1,.,.,.,4,.,.,.
COc1cccc(C(=O)N2CCN(C(=O)C3COc4ccccc4O3)CC2)c1 (centres undefined),.,.,.,1,.,.,.
CNC(=O)C1CCN(S(=O)(=O)c2c(C)noc2/C=C/c2ccc(OC)cc2)CC1,.,.,.,10,.,.,.
O=c1c2ccccc2[nH]c(=S)n1CCCN1CCC(Cc2ccccc2)CC1,.,.,.,1,.,.,.
Oc1ccc(C2=NN(c3ccccc3)C(c3ccc(F)cc3)C2)cc1 (centres undefined),.,.,.,4,.,.,.
Cc1ccc(NC(=O)CCc2ccc(C)o2)cc1,.,.,.,5,.,.,.
CCOc1ccccc1N1CC(O)=C(c2nc3ccccc3s2)C1=N,77*,10,92*,56*,28*,83*,60*
COc1ccc(NS(=O)(=O)c2cc(C)ccc2NC(=O)c2cc(C)oc2C)cc1,79*,.,95*,82*,21*,75*,62*
Cc1cnc(NC(=O)CCc2ccccc2)s1,.,.,.,31*,.,.,13
NC(=O)c1ccc(NC(=O)COC(=O)/C=C/c2ccc3c(c2)OCO3)cc1,1,2,.,12,.,5,.
CC1(C)COCN1S(=O)(=O)c1ccc(C(=O)Nc2nnc(-c3ccc(Cl)s3)o2)cc1,3,4,44,6,2,-4,.
COc1ccccc1C(CNc1ccc(S(=O)(=O)N2CCCC2)cc1[N+](=O)[O-])N(C)C (centres undefined),.,.,.,22*,.,.,8
